Assay: Toxicity liver stage against HepG2, at 10uM
Format: cell-based
Parameters: test concentration 10 uM, cell line HepG2-A16-CD81EGFP
Settings: human, HepG2-A16-CD81EGFP cells; read-out: INHIBITION
Summary of the method: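 Uninfected HepG2-A16-CD81EGFP cells, 3 × 10^3 per well, 1536-well, plated on prespotted compound at 10 μM final, parasite-free screening media added to match infected plates; puromycin 10 μM positive, DMSO 0.5% negative; run in parallel with 48 h PbLuc assay at 37 °C, 5% CO2; viability by CellTiter-Glo luminescence, normalized to controls.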

Row | SMILES | cytotoxicity at 10 µM [%]
1 | COCCNC(=O)[C@H]1CN2CCC1C[C@@H]2Cn1cc(C(C)(C)C)nn1 (stereo partly drawn) | 7.95
2 | CC(C)(O)c1cc(CC2(NCC3CCCCC3)COC2)no1 | 0.0962
3 | COc1ccccc1C(=O)N1CC(=O)N(Cc2ccco2)CC(O)C1 (stereo not drawn) | 4.45
4 | COC(=O)c1cc2c(=O)n(C3CC3)ccc2nc1C | -47
5 | COCCNC(=O)Cn1cc(OCc2ccc(F)cc2)c(=O)cc1CO | 2.73
6 | Cc1ccc(C)c(S(=O)(=O)NCCOc2ccc3nnc(C)n3n2)c1 | -11.3
7 | O=c1[nH]nc2nc(N3CCOCC3)ccn12 | -5.08
8 | O=C(Nc1ccc(Cl)cc1)c1nn(C2CCS(=O)(=O)C2)c2c1CCCC2 (stereo not drawn) | 2.96
9 | COc1ccc(NC(=O)CSc2ccc3nncn3n2)c(OC)c1 | 3.94
10 | O=C(CC1Cn2ncnc2NC1=O)Nc1ccc(F)c(F)c1 (stereo not drawn) | 2.02
11 | O=C(CSC1CCc2ccccc2NC1=O)NCc1ccccc1 (stereo not drawn) | 6.37
12 | NC(=O)c1ccc(NC(=O)Cn2cc(-c3ccccc3)ncc2=O)cc1 | 4.6
13 | O=C(Cc1csc(-c2ccc(Cl)cc2)n1)NC(C(=O)O)c1ccccc1 (stereo not drawn) | 4.91
14 | COc1cc(OC)c(C2SCC(=O)Nc3n[nH]cc32)cc1OC (stereo not drawn) | -6.08
15 | O=C(O)C1CCCN1c1nc(-c2ccc(Cl)cc2)cc(C(F)(F)F)n1 (stereo not drawn) | 30.1
16 | CCn1nc(C)c2ncnc(N3CCCC(C)C3)c21 (stereo not drawn) | 9.18
17 | Nc1nc(N)c2c(n1)OC1(CCN(C(=O)CC3CCCNC3)CC1)C2 (stereo not drawn) | 5.03
18 | CCN(CCCc1ccccc1)CC1(C)Cc2c(N)nc(N)nc2O1 (stereo not drawn) | 0.822
19 | CCC(=O)N1CCC(Cc2ccccc2-c2cccc(C)c2)(C(N)=O)C1 (stereo not drawn) | -27.5
20 | Cc1noc(C)c1-c1cncc(C2CCCN2Cc2cn(C)cn2)n1 (stereo not drawn) | -20.4
21 | Cc1cc(N2CCCC2c2nccnc2C)ncn1 (stereo not drawn) | -20.8

Row | SMILES | cytotoxicity at 10 µM [%]
22 | CC(=O)N1CCC(c2nccnc2-c2ccc(F)c(F)c2)CC1 | -19.1
23 | Nc1nc2nc(C3CCCN(C(=O)c4cnccn4)C3)ccc2s1 (stereo not drawn) | -16
24 | CN(C)c1cc(C(F)(F)F)cc(-c2ccc(C(=O)O)cc2)n1 | 9.15
25 | CC(=O)Nc1ccc(SCC(O)COCc2ccco2)cc1 (stereo not drawn) | 8.45
26 | Cc1nc(CCCC(=O)Nc2cccc(N3CCNC3=O)c2)cs1 | -2.26
27 | COCC1CCN(CCOc2ccc(C#N)cc2OC)CC1 | 4.11
28 | O=S(=O)(Cc1ccccc1Cl)CC(O)CO (stereo not drawn) | 6.44
29 | CC(=O)N1CCCN(Cc2csc(C)n2)c2ccccc21 | 0.00333
30 | NC(=O)COc1cccc(Cn2cc(Br)cn2)c1 | 1.98
31 | COc1ccc(Br)c(NC(=O)NCc2cnn(C)c2)c1 | 6.91
32 | CC(C)(C)c1noc(CN2CCCc3cc(OC(F)(F)F)ccc32)n1 | -0.813
33 | CC(NC(=O)CN1C=Nc2ccccc2S1(=O)=O)C1CC1 (stereo not drawn) | 4.53
34 | CC(C)c1noc(CCCC(=O)Nc2cccc(F)c2)n1 | 7.01
35 | Cc1nc(CN2CCCN(C(=O)CC(C)n3cccc3)CC2)cs1 (stereo not drawn) | -6.25
36 | CCc1ccc(CC(=O)N2CCN(c3nccn3C)CC2)cc1 | -0.647
37 | CN(C(=O)CNCCn1cccn1)C1(C#N)CCCCC1 | 2.04
38 | Cc1ccc(C(=O)N(C)Cc2c(C)noc2C)c(=O)[nH]1 | -8.2
39 | CCN(C(=O)CN1CCC(c2cc3ccccc3[nH]2)CC1)C1CC1 | 0.99
40 | CCN(C(=O)C(C)S(=O)(=O)Cc1nc(C)no1)c1ccccc1 (stereo not drawn) | 4.03
41 | O=C(Nc1cccc(OCC(F)F)n1)c1ccncc1 | -6.02
42 | CC(CO)NC(=O)c1ccc(NCc2cc(C#N)ccc2F)cc1 (stereo not drawn) | 1.98

Row | SMILES | cytotoxicity at 10 µM [%]
43 | Cc1ccc(CNC(=O)c2oc3ccccc3c2CN(C)C)n1C | 0.521
44 | N#Cc1cc(NC(=O)C2CC=CC2)ccc1N1CCC(O)CC1 | -9.29
45 | Cc1ccc(F)cc1S(=O)(=O)N(C)CC(N)=O | -12.6
46 | CCCNC(=O)COc1ccc(C)cn1 | -14.5
47 | CN(C)C(=O)c1cccc(NC(=O)N(CCO)Cc2ccsc2)c1 | -13.4
48 | CO[C@@H]1c2ccccc2C2(CCN(C(=O)CNC(=O)C(C)C)CC2)[C@H]1O | -3.26
49 | Cc1nc[nH]c1C(=O)NCc1cccnc1N(C)C1CCCCC1 | -4.12
50 | CCC[C@@H]1CN(c2ncnc3sccc23)C[C@H]1NS(C)(=O)=O | -1.25
51 | CN(CCc1cnn(C)c1)C(=O)Cn1c(=O)[nH]c2ccccc21 | 4.5
52 | CN(C)C(=O)NCc1cc2n(n1)CCCN(CC1CCCNC1)C2 (stereo not drawn) | -4.07
53 | N#CC1(C(=O)N2C[C@H](Nc3ccnc(N)n3)[C@@H](C3CC3)C2)CCOCC1 | -1.2
54 | NCCc1cccc(CN2CCN(c3ccccc3)C(=O)C2)c1 | 3.47
55 | CCCn1ccnc1CN1CCC(Oc2cccc(F)c2)(C(=O)O)CC1 | 1
56 | CCn1cc(Cn2cc(-c3cccc(C(C)N(C)C)c3)nn2)cn1 (stereo not drawn) | -6.97
57 | CN(C)CCNC(=O)CCC1CCN(C(=O)c2ccc(O)cn2)CC1 | 1.23
58 | COc1ccc([C@@H]2CN(C(=O)CCn3cccn3)C[C@H]2NC(C)=O)cc1 | 7.18
59 | CC(c1cccs1)N(C)C(=O)c1cc(CN(C)Cc2ccccc2)on1 (stereo not drawn) | 5.44
60 | O=S(=O)(c1cc(F)ccc1F)N1CCCC1c1ccco1 (stereo not drawn) | 11.2
61 | Cc1ccccc1[C@@H]1CN(C(=O)c2ccc3[nH]nnc3c2)C[C@H]1C(=O)O | -7.21
62 | Cc1nc(C(=O)N2CCc3c(nc(-c4ccncc4)[nH]c3=O)C2)cs1 | -6.37
63 | CCc1ccc(CN2CCCC(CO)(CCOC)C2)cc1 (stereo not drawn) | -0.26

Row | SMILES | cytotoxicity at 10 µM [%]
64 | CCCn1nc(C2CCNCC2)n(Cc2ccccc2)c1=O | -12.9
65 | O=C(c1cnco1)N1CCCC(Cc2nccs2)C1 (stereo not drawn) | 4.84
66 | Cc1nc(C2CCCN2Cc2nc(C3CC3)no2)no1 (stereo not drawn) | -12.7
67 | CCOc1ccccc1C(CC(=O)Nc1ccncc1)NC(C)=O (stereo not drawn) | -12.6
68 | CC(C(=O)NCc1ccc(N2CCNC(=O)C2)cc1)n1cncn1 (stereo not drawn) | -9.21
69 | CN(C)S(=O)(=O)c1ccc(CN2CCCC2CO)o1 (stereo not drawn) | -6.88
70 | Cc1nc2ccccc2c(=O)n1CCC(=O)N1CCSCC1 | -6.13
71 | c1cnn(CC2CN(Cc3ccc(-n4ccnc4)cc3)CCO2)c1 (stereo not drawn) | -3.12
72 | COc1ncccc1CNC(=O)NCCNC(=O)c1ccco1 | -0.313
73 | Cc1ccc(C(O)CNCCn2cccn2)cc1C (stereo not drawn) | -6.11
74 | Cc1cnn(CCNCc2ccccc2Oc2cccnc2)c1 | 6.33
75 | Cc1cnn(CCC(=O)N2CCCN(c3ncccc3C#N)CC2)c1 | 4.11
76 | Cn1ccnc1CN1CCN(CC(O)c2ccco2)CC1 (stereo not drawn) | 2.38
77 | CCOc1ccc(CC(CNC(=O)c2occc2C)C(N)=O)cc1 (stereo not drawn) | 5.17
78 | O=C1[C@H]2CN(Cc3cccs3)C[C@H]2CN1c1cncnc1 | -13.8
79 | O=C(NC1CC1)[C@@H]1CCO[C@@H]2CCN(C3CCOCC3)C[C@@H]21 | -9.87
80 | c1cn(-c2cnc(C3CCNCC3)cn2)cn1 | -5.72
81 | c1cnc(N2CCOCC3(CCCN(CC4CC4)C3)C2)cn1 (stereo not drawn) | -15.8
82 | O=C(CC(F)(F)F)N1C[C@H]2CC[C@@H](C1)N(Cc1ccccc1)C2=O | 7.71
83 | c1ccc(COC2C[C@@H]3CN(Cc4cccnc4)C[C@@H]3C2)cc1 (stereo partly drawn) | 2.92

Reference: ChEMBL document CHEMBL4513216, “Probing the Open Global Health Chemical Diversity Library for Multistage-Active Starting Points for Next-Generation Antimalarials” (ACS Infect Dis, 2020)
